Experiments:
[1] = molecular target: Cholinesterase (Equus caballus, UniProt P81908); test: Inhibition of equine serum BuChE using DTNB as substrate incubated for 5 mins prior to substrate addition measured after 2 mins by Ellman's method
[2] = molecular target: Acetylcholinesterase (Electrophorus electricus, UniProt O42275); test: Inhibition of electric eel AChE using DTNB as substrate incubated for 5 mins prior to substrate addition measured after 2 mins by Ellman's method
[3] = Metal chelating activity of the compound assessed as formation of Cu2+-compound complex at 50 uM after 30 mins by UV-vis spectrometry; type: physicochemical; conditions: 0.5 h
In short: (§1)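 UV absorption scan from 200 to 600 nm of compound in methanol, alone or with CuCl2 or FeSO4. Read after 30 min at room temperature, with compound and metal each at 50 μM final.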

[4] = Metal chelating activity of the compound assessed as formation of Fe2+-compound complex at 50 uM after 30 mins by UV-vis spectrometry; type: physicochemical; conditions: 0.5 h; in short: as §1
[5] = Metal chelating activity of the compound assessed as reduction of Cu2+-induced amyloid beta (1 to 42) (unknown origin) aggregation at 50 uM after 24 hrs by thioflavin-T-based fluorescence assay relative to control; type: physicochemical
In short: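 Aβ1–42 was HFIP-treated, dried, and held as DMSO stock. Diluted in […] (pH 6.6) with […]; 25 μM peptide incubated with or without 25 μM Cu2+ and 50 μM compound, 37 °C, 24 h.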

[6] = Metal chelating activity of the compound assessed as reduction of Cu2+-induced amyloid beta (1 to 42) (unknown origin) aggregation at 50 uM after 24 hrs by transmission electron microscopic analysis; type: physicochemical
In short: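 Aβ1–42 diluted in 20 mM phosphate buffer (pH 7.4) at 4 °C. Preincubated 2 min with Cu2+ (Aβ and Cu2+ each 25 μM final), then incubated 24 h at 37 °C with or without compound at 50 μM. Samples placed on carbon-coated grids for 2 min at room temperature, stained 2 min with 1% uranyl acetate, and imaged by TEM.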

[7] = Metal chelating activity of the compound assessed as reduction of Cu2+-amyloid beta (1 to 42)-complex induced H2O2 production from ascorbate at 800 nM after 30 mins by HRP/Amplex Red assay relative to control; type: physicochemical; set-up: scale not given: the % may be the effect or the level left; conditions: 0.5 h, 0.8 µM
In short: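 Per well, in phosphate buffer (100 μL): CuCl2 400 nM, Aβ 200 nM, chelator 800 nM (1% v/v DMSO) and sodium ascorbate 10 mM, held 30 min at room temperature. Working solution with Amplex Red and HRP then added for another 30 min at room temperature. Fluorescence ex/em 530/590 nm. At least three measurements.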

[8] = Cytotoxicity against HEK293 cells assessed as cell viability at 0.1 uM after 48 hrs by MTT assay relative to control; type: cell-based; conditions: human, read-out: Activity
In short: (§2)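 HEK 293 cells grown in DMEM with 10% FBS and 1% penicillin–streptomycin at 37 °C, 5% CO2. Seeded at 5000 cells/well and cultured 24 h, then exposed 48 h to compound (DMSO stock diluted in complete medium; 0.1–100 μM final), in triplicate. MTT added for 4 h, formazan dissolved in DMSO, absorbance read at 570 nm against 630 nm reference. Mean ± SEM of 3 independent experiments.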

[9] = Cytotoxicity against HEK293 cells assessed as cell viability at 1 uM after 48 hrs by MTT assay relative to control; type: cell-based; conditions: human, read-out: Activity; in short: as §2
[10] = Cytotoxicity against HEK293 cells assessed as cell viability at 10 uM after 48 hrs by MTT assay relative to control; type: cell-based; conditions: human, read-out: Activity; in short: as §2
[11] = Cytotoxicity against HEK293 cells assessed as cell viability at 25 uM after 48 hrs by MTT assay relative to control; type: cell-based; conditions: human, read-out: Activity; in short: as §2
[12] = Cytotoxicity against HEK293 cells assessed as cell viability at 50 uM after 48 hrs by MTT assay relative to control; type: cell-based; conditions: human, read-out: Activity; in short: as §2
[13] = Cytotoxicity against HEK293 cells assessed as cell viability at 100 uM after 48 hrs by MTT assay relative to control; type: cell-based; conditions: human, read-out: Activity; in short: as §2
[14] = test system: HEK293; test: Cytotoxicity against HEK293 cells assessed as cell viability at 0.1 to 100 uM after 48 hrs by MTT assay relative to control; type: cell-based; conditions: human, hek293, 48 h; in short: as §2
[15] = molecular target: Amyloid-beta precursor protein (Homo sapiens) (UniProt P05067); conditions: at 25 µM
Amyloid-beta precursor protein (Homo sapiens), sequence (P05067 whole entry): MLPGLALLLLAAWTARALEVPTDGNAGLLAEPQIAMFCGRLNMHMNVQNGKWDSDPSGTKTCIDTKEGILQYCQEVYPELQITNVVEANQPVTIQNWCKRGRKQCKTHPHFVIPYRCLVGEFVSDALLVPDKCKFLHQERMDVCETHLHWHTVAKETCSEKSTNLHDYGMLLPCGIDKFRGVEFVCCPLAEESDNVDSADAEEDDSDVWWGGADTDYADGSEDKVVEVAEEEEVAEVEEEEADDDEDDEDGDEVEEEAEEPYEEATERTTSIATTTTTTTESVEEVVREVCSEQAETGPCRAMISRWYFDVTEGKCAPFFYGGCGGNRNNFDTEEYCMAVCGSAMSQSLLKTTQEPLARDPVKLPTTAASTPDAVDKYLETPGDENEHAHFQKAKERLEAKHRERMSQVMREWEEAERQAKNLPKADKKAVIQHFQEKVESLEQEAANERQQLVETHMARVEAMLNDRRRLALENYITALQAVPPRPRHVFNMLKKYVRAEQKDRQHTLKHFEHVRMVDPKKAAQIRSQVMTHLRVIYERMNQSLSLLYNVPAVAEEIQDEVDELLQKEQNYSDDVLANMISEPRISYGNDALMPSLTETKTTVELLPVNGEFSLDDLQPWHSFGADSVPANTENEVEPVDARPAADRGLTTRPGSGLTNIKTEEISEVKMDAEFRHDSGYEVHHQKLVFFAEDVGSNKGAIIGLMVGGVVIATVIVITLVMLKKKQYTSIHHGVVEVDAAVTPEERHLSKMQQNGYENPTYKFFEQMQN

Cholinesterase, sequence (P81908 whole entry): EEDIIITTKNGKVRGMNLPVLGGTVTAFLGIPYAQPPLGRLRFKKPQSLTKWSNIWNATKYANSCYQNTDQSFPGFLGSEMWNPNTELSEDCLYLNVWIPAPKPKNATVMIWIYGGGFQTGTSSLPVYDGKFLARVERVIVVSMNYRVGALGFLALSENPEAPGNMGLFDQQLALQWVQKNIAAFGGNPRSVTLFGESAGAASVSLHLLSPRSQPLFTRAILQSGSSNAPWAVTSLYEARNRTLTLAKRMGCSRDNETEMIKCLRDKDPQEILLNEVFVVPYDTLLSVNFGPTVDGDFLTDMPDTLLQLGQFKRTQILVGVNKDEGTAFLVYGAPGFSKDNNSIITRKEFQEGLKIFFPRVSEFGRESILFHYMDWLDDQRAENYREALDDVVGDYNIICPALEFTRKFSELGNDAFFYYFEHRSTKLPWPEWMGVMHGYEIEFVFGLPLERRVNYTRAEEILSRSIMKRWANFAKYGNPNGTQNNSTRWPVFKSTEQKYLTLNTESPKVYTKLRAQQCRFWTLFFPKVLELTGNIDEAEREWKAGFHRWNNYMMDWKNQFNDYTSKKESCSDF
Acetylcholinesterase, sequence (O42275 whole entry): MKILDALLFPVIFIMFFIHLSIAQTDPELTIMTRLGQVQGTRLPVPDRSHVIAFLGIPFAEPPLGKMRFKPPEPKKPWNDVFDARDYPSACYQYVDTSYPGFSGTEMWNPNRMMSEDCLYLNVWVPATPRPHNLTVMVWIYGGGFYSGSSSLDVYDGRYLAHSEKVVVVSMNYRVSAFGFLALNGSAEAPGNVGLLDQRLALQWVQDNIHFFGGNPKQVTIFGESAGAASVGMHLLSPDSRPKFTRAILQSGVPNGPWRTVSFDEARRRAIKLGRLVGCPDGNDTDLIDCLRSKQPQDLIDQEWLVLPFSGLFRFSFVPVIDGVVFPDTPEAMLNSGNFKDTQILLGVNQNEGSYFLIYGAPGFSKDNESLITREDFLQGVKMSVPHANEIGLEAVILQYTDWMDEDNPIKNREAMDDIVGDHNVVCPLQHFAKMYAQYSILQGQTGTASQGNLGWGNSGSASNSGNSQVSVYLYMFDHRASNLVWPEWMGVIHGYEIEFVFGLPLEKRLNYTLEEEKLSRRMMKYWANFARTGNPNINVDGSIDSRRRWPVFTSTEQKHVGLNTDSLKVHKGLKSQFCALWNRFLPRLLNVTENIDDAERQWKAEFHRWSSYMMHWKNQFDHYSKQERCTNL

Compound	IC50 [1]	IC50 [2]	inhibition [15]	also measured
COc1ccc(/C=C/C(=O)SSC(=O)/C=C/c2ccc(OC)c(OC)c2)cc1OC	13.6 µM	0.056 µM	74.2%	Activity [3]: Active; Activity [4]: Active; inhibition (INH) [5]: 80.9%; inhibition (INH) [6]: Active; Activity [7]: 72%; viability at 48 h, 0.1 µM [8]: 98.9%; viability at 48 h, 1 µM [9]: 96.1%; viability at 48 h, 10 µM [10]: 95.4%; viability at 48 h, 25 µM [11]: 95.7%; viability at 48 h, 50 µM [12]: 92.8%; viability at 48 h, 100 µM [13]: 88.6%; Activity [14]: Dose-dependent effect
Brc1cccc(/C=C/CSSC/C=C/c2cccc(Br)c2)c1	75.4 µM	23.7 µM	39.4%	–
Fc1cccc(/C=C/CSSC/C=C/c2cccc(F)c2)c1	> 100 µM	53.2 µM	44.2%	–
COc1cc(/C=C/C(=O)SSC(=O)/C=C/c2ccc(O)c(OC)c2)ccc1O	12.9 µM	0.121 µM	71.4%	Activity [3]: Active; Activity [4]: Active; inhibition (INH) [5]: 78.5%; inhibition (INH) [6]: Active; Activity [7]: 62%; viability at 48 h, 0.1 µM [8]: 97.3%; viability at 48 h, 1 µM [9]: 96.5%; viability at 48 h, 10 µM [10]: 94.4%; viability at 48 h, 25 µM [11]: 92.3%; viability at 48 h, 50 µM [12]: 90.1%; viability at 48 h, 100 µM [13]: 80.9%; Activity [14]: Dose-dependent effect
COc1cc(/C=C/C(=O)CC(=O)/C=C/c2ccc(O)c(OC)c2)ccc1O [CURCUMIN]	–	–	–	inhibition (INH) [5]: 65.9%
Clc1cccc(/C=C/CSSC/C=C/c2cccc(Cl)c2)c1	> 100 µM	44.2 µM	52.4%	–
Brc1ccc(/C=C/CSSC/C=C/c2ccc(Br)cc2)cc1	72.5 µM	20.9 µM	37.5%	–
O=C(/C=C/c1ccc(F)cc1)SSC(=O)/C=C/c1ccc(F)cc1	32.4 µM	0.45 µM	62.4%	–
O=C(/C=C/c1ccc(Br)cc1)SSC(=O)/C=C/c1ccc(Br)cc1	37.2 µM	0.34 µM	52.2%	–
Oc1ccc(/C=C/CSSC/C=C/c2ccc(O)cc2)cc1	63 µM	12.3 µM	53%	–
Fc1cccc(F)c1/C=C/CSSC/C=C/c1c(F)cccc1F	> 100 µM	42.3 µM	39.5%	–
O=C(/C=C/c1cccc(Br)c1)SSC(=O)/C=C/c1cccc(Br)c1	38.7 µM	0.54 µM	68.7%	–
COc1cc(/C=C/CSSC/C=C/c2ccc(O)c(OC)c2)ccc1O	57.9 µM	1.45 µM	66.9%	–
O=C(O)CN(CCN(CC(=O)O)CC(=O)O)CC(=O)O [EDETIC ACID]	–	–	–	Activity [7]: > 80%
O=C(/C=C/c1ccc(Cl)cc1)SSC(=O)/C=C/c1ccc(Cl)cc1	35.6 µM	0.51 µM	65.6%	–
COc1ccc(/C=C/C(=O)SSC(=O)/C=C/c2ccc(OC)cc2OC)c(OC)c1	14.9 µM	0.142 µM	69%	–
COc1ccc(/C=C/CSSC/C=C/c2ccc(OC)cc2)cc1	59.5 µM	8.29 µM	58.5%	–
O=C(/C=C/c1ccc(O)cc1)SSC(=O)/C=C/c1ccc(O)cc1	24.5 µM	0.21 µM	66.4%	–
Fc1ccccc1/C=C/CSSC/C=C/c1ccccc1F	> 100 µM	48.7 µM	33.5%	–
Clc1ccc(/C=C/CSSC/C=C/c2ccc(Cl)cc2)cc1	94.2 µM	37 µM	48.2%	–
Clc1cc(Cl)cc(/C=C/CSSC/C=C/c2cc(Cl)cc(Cl)c2)c1	> 100 µM	64.6 µM	47.5%	–
COc1ccc(/C=C/CSSC/C=C/c2ccc(OC)c(OC)c2)cc1OC	55.2 µM	1.1 µM	61.2%	–
COc1ccc(/C=C/C(=O)SSC(=O)/C=C/c2ccc(OC)cc2)cc1	16 µM	0.22 µM	63.5%	–
